Results taken from ChEMBL document CHEMBL1155617, “Cytotoxic constituents of Polyalthia longifolia var. pendula” (J Nat Prod, 2000).
Calls of active or inactive are those of the source. The rule behind the calls is not given here.

Experiments:
Type in all cases: functional, cell-based
[1] = system: AGS; experiment: Cytotoxicity against human AGS cells by MTS colorimetric assay
Outline: (§1)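 Cells grown in DMEM with 10% fetal calf serum and seeded 24 h before treatment. Viability read by MTS colorimetric assay after 72 h compound exposure. IC50 taken as mean concentration giving 50% growth inhibition from replicate values.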

[2] = system: DLD-1; experiment: Cytotoxicity against human DLD1 cells by MTS colorimetric assay; outline: as §1
[3] = (§2) Cytotoxicity against human HA59T cells by MTS colorimetric assay; outline: as §1
[4] = system: HepG2; experiment: Cytotoxicity against human HepG2 cells by MTS colorimetric assay; outline: as §1
[5] = system: AGS; experiment: Cytotoxicity against human AGS cells upto 30 uM by MTS colorimetric assay
Outline: (§3)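 Cells grown in DMEM with 10% fetal calf serum, seeded and cultured 24 h, then exposed to test compounds for 72 h. Viability read by MTS colorimetric assay.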

[6] = system: DLD-1; experiment: Cytotoxicity against human DLD1 cells upto 30 by MTS colorimetric assay; outline: as §3
[7] = system: HA59T; experiment: Cytotoxicity against human HA59T cells upto 30 by MTS colorimetric assay; outline: as §3
[8] = system: HepG2; experiment: Cytotoxicity against human HepG2 cells upto 30 by MTS colorimetric assay; outline: as §3
[9] = system: HA59T; experiment: as §2; outline: as §1

SMILES	IC50 [1] [µM]	IC50 [2] [µM]	IC50 [3] [µM]	IC50 [4] [µM]	Activity [5]	Activity [6]	Activity [7]	Activity [8]	other results
COc1ccc2c(c1O)-c1nccc(C)c1C2=O	> 30	> 30	21.7	> 30					
COc1cc2c(cc1O)[C@@H]1Cc3ccc(O)c(OC)c3CN1CC2					inactive	inactive	inactive	inactive	
CC1=CCC[C@@H]2[C@@](C)(CCC3=CC(=O)O[C@@H]3O)[C@H](C)CC[C@@]12C	26.9	> 30	23.6	> 30					
c1ccc2c(c1)C[C@H]1NCCc3cc4c(c-2c31)OCO4 [ANONAINE]	8.6	28.9	16.4	20.8					
C[C@@H]1CC[C@@]2(O)[C@H](CC[C@H](O)C2(C)C)[C@@]1(C)CCC1=CC(=O)O[C@@H]1O									Activity [1]: inactive; Activity [2]: inactive; Activity [9]: inactive; Activity [4]: inactive
COc1cc2c(cc1O)C[C@@H]1NCCc3cc(O)c(OC)c-2c31					inactive	inactive	inactive	inactive	
